Source: PubChem BioAssay (several laboratories)
Lipid droplet: inhibitors of hepatocyte lipid droplet formation, primary screen, imaging, high-throughput imaging, BODIPY stain; inhibition, % at 6.5 µM; hit rate 0.4% among 240,000; AML12 mouse hepatocytes, oleate lipid droplets; AID 1656, 2009;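 active = lipid droplet intensity inhibited by at least 50%, with more than 500 cells counted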
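Material – mouse AML12 hepatocyte cell line, fixed after treatment · Compound dosing – one dose, 6.5 µM compound · Times – compound with oleate, overnight · Measured by – Image-based BODIPY and DAPI two-channel analysis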
PHOSPHO1 inh: PubChem AID 1565; Phosphoethanolamine/phosphocholine phosphatase (Homo sapiens), Q8TCT1; recombinant PHOSPHO1, absorbance phosphatase assay; inhibition, % at 13.3 µM; hit rate 1.1% among 290,000; in the data active = inhibition above about 60%
CHT PAM: CHT positive allosteric modulators, primary screen, cell-based, membrane potential dye, choline EC20 | High affinity choline transporter 1 (Homo sapiens), Q9GZV3 | CHT-expressing cells; stronger effect = higher value; LV-AA mutant CHT in HEK293 cells | B-score at 10 µM | hit rate 0.49% among 310,000 | AID 488977, 2010;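 active = initial fluorescence not abnormally high and integrated response B-score, plate-corrected, over 3 SD above library mean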
Target sequence (Q9GZV3 whole entry, looked up): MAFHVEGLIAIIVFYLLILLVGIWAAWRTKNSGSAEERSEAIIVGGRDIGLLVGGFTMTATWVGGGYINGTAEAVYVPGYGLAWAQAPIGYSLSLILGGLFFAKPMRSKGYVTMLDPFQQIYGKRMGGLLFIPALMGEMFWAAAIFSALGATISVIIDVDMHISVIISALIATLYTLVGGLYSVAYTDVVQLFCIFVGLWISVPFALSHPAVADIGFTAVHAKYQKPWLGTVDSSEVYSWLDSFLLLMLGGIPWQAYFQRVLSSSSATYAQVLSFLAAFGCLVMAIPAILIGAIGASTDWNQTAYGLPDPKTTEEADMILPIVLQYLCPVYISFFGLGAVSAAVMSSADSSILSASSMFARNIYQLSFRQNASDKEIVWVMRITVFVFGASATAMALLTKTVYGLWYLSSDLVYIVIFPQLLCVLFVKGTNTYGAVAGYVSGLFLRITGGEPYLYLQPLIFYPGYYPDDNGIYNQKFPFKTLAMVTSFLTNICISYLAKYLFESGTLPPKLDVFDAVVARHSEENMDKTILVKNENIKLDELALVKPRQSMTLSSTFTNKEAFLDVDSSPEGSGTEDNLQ
HSF-1 act: HSF-1 activators, primary screen, NIH3T3-HGL cells, MG132 stress, luminescence, single point. NIH3T3-HGL HSF-1 luciferase reporter, 8 h; 100% = twice DMSO control signal. activation, % at 9 µM. hit rate 1.7% among 300,000. AID 504408, 2011;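 active = mean replicate activation of at least 50% with a set share of replicates each reaching 50%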;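 also: 0% = median of the neutral control wells and 100% = twice that signal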
CHT inh: inhibitors of human choline transporter CHT; High affinity choline transporter 1 (Homo sapiens), Q9GZV3; CHT-expressing cells, membrane potential dye, choline response; stronger effect = lower value; B-score at 10 µM; hit rate 0.86% among 310,000;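 active = B-score over 3 SD under the library average, and starting fluorescence ratio not unusually high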;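 also: choline stimulus applied at its EC90 after an EC20 pre-addition; B-score computed on integrated fluorescence ratio after choline addition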
HSF1 inhib: HSF1 inhibitors in luciferase reporter cells, primary screen, cell-based, NIH3T3, luminescence; NIH3T3-HGL HSE-luciferase, MG132-induced, luminescence 8 h; stronger effect = lower value; activity change, negative = inhibition, % at 7.5 µM (by protocol); hit rate 0.77% among 300,000;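 active = more than half of replicate wells show activity change below -50%, luminescence cut by over half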;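 also: luciferase reports HSF-1 transcriptional activity via heat shock element; 0% = median of DMSO wells and -100% = zero luminescence signal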
Starred values were filed as active, the others as inactive; i = inactive; · = no result shown. Shown are actives, neighbours in structure and some others; about 4.9% of the full set was active somewhere.

SMILES	Lipid droplet	PHOSPHO1 inh	CHT PAM	HSF-1 act	CHT inh	HSF1 inhib
Cc1ccc(NC(=S)NNC(=O)c2ccccc2OC(F)F)cc1	·	86.5*	i	16.8	i	3.5
COc1ccc(NC(=O)CN(C)C(=O)c2ccc(N3CCCCCC3)c([N+](=O)[O-])c2)cc1	·	·	i	66.6*	i	22.7
c1ccc(OCCSc2nnc3sc4ccccc4n23)cc1	·	13.5	i	-4.0	i	10.6
CC1=C(C(=O)Nc2ccccn2)C(c2ccc(Cl)cc2)NC(=S)N1 (stereo not given)	-1.6	2.0	i	63.9*	i	25.0
COc1ccccc1NC1=Nc2cccc3cccc1c23	5.8	-8.5	i	24.6	i	0.6
CCOc1ccccc1NC(=O)C1CCN(c2ccc(S(=O)(=O)N3CCCC3)cc2)CC1	·	78.5*	i	4.4	i	1.2
O=C(Nc1ccc(Br)cn1)c1ccc(Br)s1	-4.9	30.8	i	70.1*	i	37.1
CC(c1ccccc1)n1c(SCC(=O)Nc2ccccc2)n[nH]c1=O (stereo not given)	1.5	15.9	i	-8.2	i	3.9
COc1ccc(S(=O)(=O)N2CCCN(CC(=O)Nc3ccc(OC)c(Cl)c3)CC2)cc1	·	2.9	i	-7.8	i	4.6
CCOc1ccc(C(=O)NCC(=O)OCc2cc([N+](=O)[O-])cc3c2OCOC3)cc1OCC	15.7	-2.1	i	-10.3	i	-3.9
c1ccc(Cc2nnc3sc(-c4ccncc4)nn23)cc1	9.6	79.6*	i	-11.5	i	-7.8
COc1ccc(OCc2cc(C(=O)N(C)Cc3nnc(C)o3)no2)c(Cl)c1	23.4	19.9	i	30.4	i	13.4
CC12CC(NC(=O)N1c1cccc(C(=O)NCc3ccccc3)c1)c1ccccc1O2 (stereo not given)	·	19.4	i	-8.5	i	0.8
Brc1ccc(CSc2nnc3ccccn23)cc1	17.1	47.6	i	57.9*	i	13.0
CCOC(=O)C1(Cc2ccccc2)CCN(Cc2ccon2)CC1	3.7	5.7	i	-0.7	i	11.7
CCN(C(=O)CSc1ncccc1C(=O)Oc1cccc([N+](=O)[O-])c1)c1cccc(C)c1	14.1	-11.0	i	60.2*	i	29.0
O=C(Nc1ccc2nc(-c3ccco3)c(-c3ccco3)nc2c1)N1CCN(c2ccccn2)CC1	3.4	97.7*	i	10.3	i	-4.0
COc1cc(Cl)cc(/C=N/NC(N)=O)c1O	0.8	52.8	i	0.9	i	-2.0
O=C(CCl)Nc1c2c(nn1-c1ccccc1)CSC2	-12.0	-4.5	i	-1.6	i	7.2
CCOC(=O)CSc1nc2c(c(=O)[nH]c(=O)n2C)n1C/C=C(/C)Cl	·	80.8*	i	3.6	i	0.9
CCNCc1ccccc1OCc1ccccc1	-3.6	68.6*	i	-12.2	i	0.0
Cc1ccccc1NC(=O)Cc1nc(CSc2nnc(-c3ccc4c(c3)OCO4)o2)cs1	-4.7	50.0	i	15.6	i	12.0
CCN(CC)c1ncnc2ccc(Br)cc12	·	44.8	i	-58.1	i	-53.3*
CCn1c(=O)n(CC)c2cc(N3CCCC3)c(NC(=O)c3ccc(OC)c(Br)c3)cc21	11.3	39.9	i	-78.4	i	-71.4*
C=CCOc1ccc(/C=C2\SC(=S)N(NS(=O)(=O)c3ccccc3)C2=O)cc1	-1.3	15.0	i	6.7	-6.16*	9.6
SMILES	Lipid droplet	PHOSPHO1 inh	CHT PAM	HSF-1 act	CHT inh	HSF1 inhib
COc1ccc(OC2CCN(S(=O)(=O)c3ccc(OC)c(OC)c3)CC2)cc1	0.1	38.1	i	-3.7	i	-0.2
COc1ccc(/C=C(/NC(C)=O)C(=O)O)cc1	·	8.3	i	-15.1	i	-5.9
Cn1ccnc1SCC(=O)NC1CC1	15.7	30.1	i	10.4	i	-8.9
COc1ccc(NC(=O)CCCN2C(=O)C(c3ccccc3)Oc3cccnc32)c(OC)c1 (stereo not given)	-0.3	33.2	i	-8.6	i	-8.2
CN(NS(=O)(=O)c1ccc(Cl)cc1)c1ncc(C(F)(F)F)cc1Cl	-3.3	4.4	i	15.3	i	3.0
COc1ccc(N2C(=O)CC(Nc3ccc(C)cc3)C2=O)cc1 (stereo not given)	11.3	1.7	i	10.3	i	-2.2
S=C(N/N=C/c1ccc2ncccc2c1)Nc1cccnc1	-14.1	5.8	i	-65.1	i	-64.6*
CCSc1nc2c(c(=O)[nH]1)C(c1ccc(C)cc1)C1=C(CCCC1=O)N2 (stereo not given)	8.2	13.2	i	10.9	i	9.6
CN(C)c1ccc(-n2cccc2/C=C/[N+](=O)[O-])cc1	16.7	-0.6	i	95.2*	i	68.5
Cn1c(=O)c2nc(NCc3ccccc3)cnc2n(C)c1=O	·	-4.2	i	-2.4	i	2.2
CC1(C)CC(=O)C(C(C2=C(O)CC(C)(C)CC2=O)c2ccc(Br)s2)C(=O)C1 (stereo not given)	-2.5	0.7	i	123.8*	i	102.2
C/C=C/c1ccc(OCCCCN(C)Cc2ccccc2)c(OC)c1	-10.7	-2.4	i	-13.3	i	-0.8
Nc1nnnn1CC(=O)N/N=C/c1cccs1	4.2	-29.1	i	21.0	i	1.7
COc1cccc(CNC(=O)Cn2ccc3cc(S(=O)(=O)N4CCCCCC4)ccc32)c1	-1.7	34.4	i	4.8	i	6.0
c1ccc(-c2nnsc2-c2ccccc2)cc1	-12.0	43.7	i	-0.1	i	-5.7
O=C(O)CCNS(=O)(=O)c1ccccc1C(F)(F)F	5.5	20.2	i	-68.2	i	-60.4*
NC(=O)C[n+]1cccc2ccccc21	·	93.8*	i	-14.1	i	-14.1
COc1ccc(CCN2CC(C(=O)N(C)CCn3nc(C)cc3C)CCC2=O)cc1 (stereo not given)	-0.8	6.8	i	2.3	i	-0.2
COc1ccc(C(=O)/C=C/c2ccc(N3CCCCC3)c([N+](=O)[O-])c2)c(OC)c1	-14.1	-8.6	i	67.8*	i	49.7
CN(CC(=O)Nc1n[nH]c(=S)s1)S(=O)(=O)c1cccc2cccnc12	21.5	60.4*	i	0.2	i	-4.2
O=C(CSc1ccc2nnc(-c3cccnc3)n2n1)NCc1ccco1	·	5.1	i	16.4	i	3.3
